Experimental findings from ChEMBL document CHEMBL1909632, “New aldehyde and vinylsulfone proteasome inhibitors for targeted melanoma therapy” (Eur J Med Chem, 2011) are described below.

The Kp is tissue or fluid exposure divided by exposure in the circulation. Broadly, the IC50 is the concentration needed to halve the response being measured.

Series [1] can be described thus: Drug uptake in tumor of mouse xenografted with mouse B16 cells assessed per gram of tissue after 15 mins. Format: ADME, Neoplasm. The following applies: in vivo, 0.25 h.
Series [2] in a line: Drug uptake in tumor of mouse xenografted with mouse B16 cells assessed per gram of tissue after 3 hrs. Type of series: ADME, Neoplasm. The following applies: in vivo.
Series [3] can be described thus: Ratio of drug level in tumor to blood in mouse. Format: ADME, organism-based.
Series [4] in a line: Drug uptake in tumor of mouse xenografted with mouse B16 cells after 6 hrs. Type of series: ADME, Neoplasm. The following applies: in vivo.
A short description of series [5]: Drug uptake in tumor of mouse xenografted with mouse B16 cells assessed per gram of tissue after 72 hrs. Format: ADME, Neoplasm. The following applies: in vivo.
Series [6] is described as follows: Cytotoxicity against human IPC227F cells after 48 hrs using Hoechst 33342 dye-based fluorescence microplate reader. Type of series: functional, cell-based. The method in brief: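 Attached IPC227F human ocular melanoma cells were seeded and grown 24 h at 37 °C, 5% CO2, in DMEM with 10% fetal calf serum. Cells were then given fresh medium with increasing drug concentrations from DMSO stocks (DMSO final 0.025%) for 48 h, PBS-washed and frozen at -80 °C. Hoechst 33342 staining followed at room temperature in the dark. Fluorescence was read at 360/460 nm, survival was expressed as % of untreated control, and IC50 determined.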

Molecules are shown by their SMILES. Peptide text beside a SMILES is read from it. * marks the point of attachment. Cbz = O=C(OCc1ccccc1)* Bounds are passed on as bounds.

Turning to `CCN(CC)CCNC(=O)c1ccc(C(=O)N[C@@H](CC(C)C)C(=O)N[C@@H](CC(C)C)C(=O)N[C@H](C=O)CC(C)C)c([125I])c1`, the Drug uptake was 2.7% in series [1], 1.2% in series [2] and 1.2% in series [4]. In series [3], the Kp is at least 1. The compound `CCCN(CCC)CCCCNC(=O)c1ccc([125I])cc1` yielded a Drug uptake in series [5] of 3.2%. Take `CCCN(CCC)CCNC(=O)c1ccc(C(=O)N[C@@H](CC(C)C)C(=O)N[C@@H](CC(C)C)C(=O)N[C@H](C=O)CC(C)C)cc1`: half-maximal inhibition in series [6] (IC50) was put at 0.71 µM. `CCCN(CCC)CCCCNC(=O)c1ccc(C(=O)N[C@@H](CC(C)C)C(=O)N[C@@H](CC(C)C)C(=O)N[C@H](C=O)CC(C)C)cc1` gave an IC50 in series [6] of 4.18 µM.

Turning to `CCN(CC)CCNC(=O)c1ccc(C(=O)N[C@@H](Cc2ccccc2)C(=O)N[C@H](/C=C/S(C)(=O)=O)CC(C)C)cc1`, the IC50 in series [6] was found to be 94.5 µM. Compound `CCN(CC)CCNC(=O)c1ccc(C(=O)N[C@@H](CC(C)C)C(=O)N[C@@H](CC(C)C)C(=O)N[C@H](/C=C/S(C)(=O)=O)CC(C)C)cc1` showed a concentration for half-maximal inhibition (IC50) in series [6] of 28.7 µM. On the same count and under the same terms, then `CCN(CC)CCNC(=O)c1ccc(C(=O)N[C@@H](Cc2ccccc2)C(=O)N[C@@H](CC(C)C)C(=O)N[C@H](/C=C/S(C)(=O)=O)CC(C)C)cc1`, with 120 µM. On the same count and under the same terms, with `CCN(CC)CCNC(=O)c1ccc(C(=O)N[C@@H](Cc2ccccc2)C(=O)N[C@H](C=O)CC(C)C)cc1` the figure was 20.9 µM; with `CCN(CC)CCNC(=O)c1ccc(C(=O)N[C@@H](CC(C)C)C(=O)N[C@@H](CC(C)C)C(=O)N[C@H](C=O)CC(C)C)cc1`, 0.64 µM. As for `CCN(CC)CCNC(=O)c1ccc(C(=O)N[C@@H](Cc2ccccc2)C(=O)N[C@@H](CC(C)C)C(=O)N[C@H](C=O)CC(C)C)cc1`, in series [6], the half-maximal inhibitory concentration (IC50) was found to be 11.9 µM. The same measure, in the same setting: with `CC(C)C[C@@H](C=O)NC(=O)[C@H](CC(C)C)NC(=O)[C@H](CC(C)C)NC(=O)OCc1ccccc1` [MG-132] (Cbz-Leu-Leu-Leu-aldehyde) the figure was 0.077 µM.
